Measured values published in ChEMBL document CHEMBL4613213, “Anibamine and Its Analogues: Potent Antiplasmodial Agents from Aniba citrifolia” (J Nat Prod, 2020).
Active and inactive are the calls of the source. The rule behind the calls is not given here.

How the values were obtained:
Plasmodium falciparum [1] = assay: Antiplasmodial activity against Plasmodium falciparum Dd2 assessed as reduction in parasite growth after 72 hrs by SYBR Green 1 staining based assay; format: functional, organism-based; settings: Plasmodium falciparum, Dd2, 72 h; read-out: IC50
Method in brief: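 Dd2 cultures started at ring stage, 1% hematocrit and 1% parasitemia. Grown 72 h at 37 °C in 5% CO2/5% O2/90% N2 across increasing drug concentrations. Viability read by SYBR Green I DNA quantitation in lysis buffer. IC50 from nonlinear regression; mean of three independent determinations, each in triplicate, ± SEM.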

Plasmodium falciparum [2] = assay: Antiplasmodial activity against Plasmodium falciparum Dd2 schizonts form infected in erythrocytes assessed as reduction in trophozoites formation at 1 uM after 48 hrs by Giemsa staining based light microscopic method; format: functional, organism-based
Method in brief: (§1)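 Compound added at schizont stage (40–42 post-invasion). Morphology assessed on Giemsa-stained thin blood smears at 6, 24 and 48 h of treatment and compared with untreated controls. Two or more independent experiments.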

Plasmodium falciparum [3] = assay: Antiplasmodial activity against Plasmodium falciparum Dd2 schizonts form infected in erythrocytes assessed as reduction in reinvasion at 1 uM after 6 hrs by Giemsa staining based light microscopic method; format: functional, organism-based; method in brief: as §1
[4] = Hemolytic activity in human RBC; format: cell-based, Erythrocyte; settings: human red blood cells (erythrocytes)
Plasmodium falciparum [5] = assay: Antiplasmodial activity against Plasmodium falciparum Dd2 schizonts form infected in erythrocytes assessed as morphological defects formation at 1 uM after 48 hrs by Giemsa staining based light microscopic method; format: functional, organism-based; method in brief: as §1
Plasmodium falciparum [6] = assay: Antiplasmodial activity against Plasmodium falciparum Dd2 schizonts form infected in erythrocytes assessed as reduction in ring stage formation at 1 uM after 6 hrs by Giemsa staining based light microscopic method; format: functional, organism-based; method in brief: as §1
Plasmodium falciparum [7] = assay: Antiplasmodial activity against Plasmodium falciparum Dd2 schizonts form infected in erythrocytes assessed as reduction in parasite growth at 1 uM after 6 hrs by Giemsa staining based light microscopic method; format: functional, organism-based; method in brief: as §1
Plasmodium falciparum [8] = assay: Antiplasmodial activity against Plasmodium falciparum Dd2 schizonts form infected in erythrocytes assessed as reduction in parasite growth at 0.5 uM after 6 hrs by Giemsa staining based light microscopic method; format: functional, organism-based; method in brief: as §1
Plasmodium falciparum [9] = assay: Antiplasmodial activity against Plasmodium falciparum Dd2 schizonts form infected in erythrocytes assessed as reduction in trophozoites formation at 0.5 uM after 48 hrs by Giemsa staining based light microscopic method; format: functional, organism-based; method in brief: as §1
Plasmodium falciparum [10] = assay: Antiplasmodial activity against Plasmodium falciparum Dd2 schizonts form infected in erythrocytes assessed as morphological defects at 0.5 uM after 48 hrs by Giemsa staining based light microscopic method; format: functional, organism-based; method in brief: as §1
Plasmodium falciparum [11] = assay: Antiplasmodial activity against Plasmodium falciparum Dd2 schizonts form infected in erythrocytes assessed as reduction in ring stage formation at 0.5 uM after 6 hrs by Giemsa staining based light microscopic method; format: functional, organism-based; method in brief: as §1
Plasmodium falciparum [12] = assay: Antiplasmodial activity against Plasmodium falciparum Dd2 schizonts form infected in erythrocytes assessed as reduction in reinvasion at 0.5 uM after 6 hrs by Giemsa staining based light microscopic method; format: functional, organism-based; method in brief: as §1
A2780 = assay: Cytotoxicity against human A2780 cells assessed as reduction in cell viability after 2 days by AlamarBlue assay; format: ADME, cell-based; settings: A2780, 48 h
[13] = Cytotoxicity against mouse 3T3 cells by neutral red uptake assay; format: cell-based; settings: NIH3T3 cells, read-out: TC50 (the source's name)
Plasmodium falciparum [14] = assay: Antiplasmodial activity against Plasmodium falciparum Dd2 ring stage form infected in erythrocytes assessed as reduction in parasite growth at 0.5 uM after 6 to 72 hrs by Giemsa staining based light microscopic method; format: functional, organism-based
Method in brief: (§2)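 Compound added at ring stage (2–4 h post-invasion). Development followed on Giemsa-stained thin blood smears after 6, 24, 48 and 72 h of treatment and compared with untreated controls. Two or more independent experiments.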

Plasmodium falciparum [15] = assay: Antiplasmodial activity against Plasmodium falciparum Dd2 ring stage form infected in erythrocytes assessed as reduction in reinvasion at 0.5 uM after 48 to 72 hrs by Giemsa staining based light microscopic method; format: functional, organism-based; method in brief: as §2
Plasmodium falciparum [16] = assay: Antiplasmodial activity against Plasmodium falciparum Dd2 schizonts form infected in erythrocytes assessed as reduction in reinvasion at 1.25 uM after 6 hrs by Giemsa staining based light microscopic method; format: functional, organism-based
Method in brief: (§3)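 Dd2 intraerythrocytic cultures were treated either at ring stage (2–4 h post-invasion) or at schizont stage (40–42 post-invasion). Development and morphology were followed by light microscopy of Giemsa-stained thin blood smears at 6, 24, 48 and 72 h of treatment and compared with untreated controls. Data come from two or more independent experiments.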

Plasmodium falciparum [17] = assay: Antiplasmodial activity against Plasmodium falciparum Dd2 schizonts form infected in erythrocytes assessed as reduction in parasite growth at 1.25 uM after 6 hrs by Giemsa staining based light microscopic method; format: functional, organism-based; method in brief: as §3
Plasmodium falciparum [18] = assay: Antiplasmodial activity against Plasmodium falciparum Dd2 schizonts form infected in erythrocytes assessed as reduction in ring stage formation at 1.25 uM after 6 hrs by Giemsa staining based light microscopic method; format: functional, organism-based; method in brief: as §3
Plasmodium falciparum [19] = assay: Antiplasmodial activity against Plasmodium falciparum Dd2 ring stage form infected in erythrocytes assessed as reduction in reinvasion at 1 uM after 48 to 72 hrs by Giemsa staining based light microscopic method; format: functional, organism-based; method in brief: as §2
Plasmodium falciparum [20] = assay: Antiplasmodial activity against Plasmodium falciparum Dd2 ring stage form infected in erythrocytes assessed as reduction in parasite growth at 1 uM after 6 to 72 hrs by Giemsa staining based light microscopic method; format: functional, organism-based; method in brief: as §2

CCCCCCCCCCc1c(C)c(CCCCCCCCCC)c2[n+](c1C)CCCCC2
IC50 (Plasmodium falciparum [1]): 77 nM
Activity (Plasmodium falciparum [2]): Active
Activity (Plasmodium falciparum [3]): inactive
HC50 [4]: > 58 µM
Activity (Plasmodium falciparum [5]): Active
Activity (Plasmodium falciparum [6]): inactive
Activity (Plasmodium falciparum [7]): inactive

CCCCCCCC/C=C\c1c(C)cc(C)nc1CCCOC
IC50 (Plasmodium falciparum [1]): 8800 nM

CCCCCCCC/C=C/c1c(C)cc(C)nc1C
IC50 (Plasmodium falciparum [1]): > 20000 nM

CCCCCCCC/C=C/c1c(C)c(/C=C/CCCCCCCC)c2[n+](c1C)CCC2
Activity (Plasmodium falciparum [8]): inactive
IC50 (Plasmodium falciparum [1]): 96 nM
Activity (Plasmodium falciparum [9]): Active
Activity (Plasmodium falciparum [10]): Active
HC50 [4]: > 58 µM
Activity (Plasmodium falciparum [11]): inactive
Activity (Plasmodium falciparum [12]): inactive

CCCCCCCCCCc1c(C)cc(CCCOC)nc1C
IC50 (Plasmodium falciparum [1]): 5300 nM

C.C=CC[C@]1(C(=O)OC)CC(=O)C[C@H](c2ccc3c(c2)OCO3)[C@H]1C
IC50 (Plasmodium falciparum [1]): > 100000 nM
IC50 (A2780): > 10000 nM

CCCCCCCC/C=C\c1c(C)c(/C=C\CCCCCCCC)c2[n+](c1C)CCCCC2
Activity (Plasmodium falciparum [8]): inactive
IC50 (Plasmodium falciparum [1]): 67 nM
Activity (Plasmodium falciparum [9]): Active
Activity (Plasmodium falciparum [10]): Active
HC50 [4]: > 58 µM
Activity (Plasmodium falciparum [11]): inactive
Activity (Plasmodium falciparum [12]): inactive

CCCCCCCC/C=C/c1c(C)c(CCCCCCCCCC)c2[n+](c1C)CCC2
IC50 (Plasmodium falciparum [1]): 244 nM
IC50 (A2780): 241 nM

CCCCCCCC/C=C\c1c(C)cc(CCCOC)nc1C
IC50 (Plasmodium falciparum [1]): 6300 nM

C=CC[C@@]12C=C(OC)C(=O)[C@@H]([C@@H](c3ccc4c(c3)OCO4)[C@@H]1C)[C@@H]2O
IC50 (Plasmodium falciparum [1]): > 100000 nM
IC50 (A2780): 10000 to 50000 nM

CCCCCCCCCCc1c(C)nc(CCCOC)c(CCCCCCCCCC)c1C
IC50 (Plasmodium falciparum [1]): > 20000 nM

CCCCCCCC/C=C\c1c(C)nc(CCCOC)c(/C=C/CCCCCCCC)c1C
IC50 (Plasmodium falciparum [1]): > 20000 nM

CCCCCCCC/C=C\c1c(C)c(/C=C\CCCCCCCC)c2[n+](c1C)CCC2 [ANIBAMINE]
IC50 (Plasmodium falciparum [1]): 170 nM
IC50 (A2780): 223 nM
CC50 [13]: > 22000 nM

CCCCCCCC/C=C\c1c(C)nc(C)c(/C=C/CCCCCCCC)c1C
IC50 (Plasmodium falciparum [1]): 20000 nM

CCCCCCCC/C=C/c1c(C)cc2[n+](c1C)CCC2
Activity (Plasmodium falciparum [8]): inactive
IC50 (Plasmodium falciparum [1]): 171 nM
Activity (Plasmodium falciparum [14]): inactive
Activity (Plasmodium falciparum [15]): inactive
Activity (Plasmodium falciparum [11]): inactive
Activity (Plasmodium falciparum [12]): inactive

CCCCCCCC/C=C/c1c(C)c(/C=C/CCCCCCCC)c2[n+](c1C)CCCCC2
Activity (Plasmodium falciparum [8]): inactive
IC50 (Plasmodium falciparum [1]): 60 nM
Activity (Plasmodium falciparum [9]): Active
Activity (Plasmodium falciparum [10]): Active
HC50 [4]: > 58 µM
Activity (Plasmodium falciparum [11]): inactive
Activity (Plasmodium falciparum [12]): inactive

COc1cc(C/C=C(\C)CCC=C(C)C)c(O)c(-c2cc3cc(OC)cc(C/C=C(\C)CCC=C(C)C)c3oc2=O)c1
IC50 (Plasmodium falciparum [1]): 18200 nM

CCCCCCCC/C=C\c1c(C)c(/C=C\CCCCCCCC)c2[n+](c1C)CCC2
Activity (Plasmodium falciparum [16]): inactive
Activity (Plasmodium falciparum [8]): inactive
Activity (Plasmodium falciparum [9]): Active
Activity (Plasmodium falciparum [10]): Active
Activity (Plasmodium falciparum [11]): inactive
Activity (Plasmodium falciparum [17]): inactive
Activity (Plasmodium falciparum [12]): inactive
Activity (Plasmodium falciparum [18]): inactive

CCCCCCCC/C=C\c1c(C)cc2[n+](c1C)CCC2
Activity (Plasmodium falciparum [19]): inactive
IC50 (Plasmodium falciparum [1]): 142 nM
Activity (Plasmodium falciparum [3]): inactive
Activity (Plasmodium falciparum [20]): inactive
Activity (Plasmodium falciparum [6]): inactive
Activity (Plasmodium falciparum [7]): inactive

CCCCCCCCCCc1c(C)c(CCCCCCCCCC)c2[n+](c1C)CCCC2
Activity (Plasmodium falciparum [8]): inactive
IC50 (Plasmodium falciparum [1]): 58 nM
Activity (Plasmodium falciparum [9]): Active
Activity (Plasmodium falciparum [10]): Active
HC50 [4]: > 58 µM
Activity (Plasmodium falciparum [11]): inactive
Activity (Plasmodium falciparum [12]): inactive
